Measured values collected from several papers.
Lines come from different studies, so protocols differ.
SMARCA2: SWI/SNF-related matrix-associated actin-dependent regulator of chromatin subfamily A member 2 (SMARCA2, Homo sapiens, UniProt P51531)
BRAF V600E: Serine/threonine-protein kinase B-raf (BRAF, Homo sapiens, UniProt P15056, V600E)

Cc1ccc(C(=O)Nc2ccc(CN3CCN(C)CC3)c(C(F)(F)F)c2)cc1C#Cc1cnc2cccnn12
remaining signal (Epidermal growth factor receptor (EGFR, Homo sapiens, UniProt P00533, del752-759); cell-free assay; 23.5 nM): 87%

Nc1ncnc2occ(-c3ccc(NC(=O)Nc4cc(C(F)(F)F)ccc4F)cc3)c12
remaining signal (Serine/threonine-protein kinase Nek5 (NEK5, Homo sapiens, UniProt Q6P3R8); cell-free assay, inhibitor; 20 µM): 0.95%

CCC/C=C1\CCn2c1nc(=O)c1c(Cl)cccc12
ΔTm (SMARCA2; thermal stability, DSF; 100 µM): 4.61 °C

CC(=O)N[C@H]1CSSC[C@@H](C(=O)N[C@@H](Cc2c[nH]c3ccccc23)C(N)=O)NC(=O)[C@H](Cc2ccccc2)NC(=O)[C@H](CCCNC(=N)N)NC1=O
Emax (Melanocortin receptor 3 (MC3R, Homo sapiens, UniProt P41968); cAMP, agonist; HEK293; 3 min): 0%

CC(C)(C)c1nc(-c2cccc(NS(=O)(=O)c3c(F)cccc3F)c2F)c(-c2ccnc(N)n2)s1
inhibition (BRAF V600E; enzyme activity, inhibitor, ATP luminescence; 10 nM): 34%

CCCOc1ccc(OC)c(F)c1C(=O)c1ccc(C(=O)N[C@@H]2CNC[C@H]2NC(=O)c2ccc3[nH]ncc3c2)cc1
remaining activity (Muscle, skeletal receptor tyrosine-protein kinase (MUSK, Homo sapiens, UniProt O15146); enzyme activity, inhibitor; 0.1 µM): 65%

CCC(/C=C1\CCn2c1nc(=O)c1c(Cl)cccc12)CC
ΔTm (SMARCA2; thermal stability, DSF; 100 µM): 5.33 °C

Cc1ccc(C(CS(=O)(=O)c2ccccc2)=NNc2nc(C)c(N=Nc3cccc(C)c3)s2)cc1
inhibition (BRAF V600E; enzyme activity, inhibitor, ATP luminescence; 1 µM): 81%
